Bioassay records: PubChem, several laboratories
MEKK3 PB1 HTS: MEKK3-MEK5 PB1 interaction, increase or decrease; Q99759; bead-based flow cytometry, Alexa488-MEK5 binding to MEKK3; actives lie on both sides; 0 = blocked by unlabeled MEK5, 100 = vehicle; binding response (% of control), % at 10 µM; 1.4% of 290,000 active; AID 1529;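 active = binding response more than 3 SD above or below the average of its plate-row segment, actives on both sides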;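 note: Alexa488 bead fluorescence after subtracting the streptavidin-only scavenger bead signal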
MEKK2mut PB1 HTS: signal of MEK5 binding to mutant human MEKK2 PB1 domain | bead flow cytometry, Alexa488-MEK5 binding to MEKK2 mutant | 0.35% of 290,000 active | percent response, % at 10 µM | AID 1530; in the data active = percent response above about 24%, passing the limit was not always enough
ABCB1 block: human ABCB1 inhibition, ABCG2 as counter-screen | CCRF-Adr cells, JC-1 efflux, flow cytometry | 0.067% of 190,000 active | P08183 | AID 1326 | inhibition, % at 6.6 µM; in the data active = inhibition above about 40%;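 note: 0% = vehicle and 100% = reference inhibitor; higher value means more JC-1 retained so stronger ABCB1 efflux block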
ABCG2 block: human ABCG2 inhibition, ABCB1 as counter-screen; IgMXP3 cells, JC-1 efflux, flow cytometry; inhibition, % at 6.6 µM; 0.1% of 190,000 active;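 active = inhibition above 80%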;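 note: 0% = DMSO and 100% = nicardipine control wells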
Target sequence (Q9UNQ0 whole entry, looked up): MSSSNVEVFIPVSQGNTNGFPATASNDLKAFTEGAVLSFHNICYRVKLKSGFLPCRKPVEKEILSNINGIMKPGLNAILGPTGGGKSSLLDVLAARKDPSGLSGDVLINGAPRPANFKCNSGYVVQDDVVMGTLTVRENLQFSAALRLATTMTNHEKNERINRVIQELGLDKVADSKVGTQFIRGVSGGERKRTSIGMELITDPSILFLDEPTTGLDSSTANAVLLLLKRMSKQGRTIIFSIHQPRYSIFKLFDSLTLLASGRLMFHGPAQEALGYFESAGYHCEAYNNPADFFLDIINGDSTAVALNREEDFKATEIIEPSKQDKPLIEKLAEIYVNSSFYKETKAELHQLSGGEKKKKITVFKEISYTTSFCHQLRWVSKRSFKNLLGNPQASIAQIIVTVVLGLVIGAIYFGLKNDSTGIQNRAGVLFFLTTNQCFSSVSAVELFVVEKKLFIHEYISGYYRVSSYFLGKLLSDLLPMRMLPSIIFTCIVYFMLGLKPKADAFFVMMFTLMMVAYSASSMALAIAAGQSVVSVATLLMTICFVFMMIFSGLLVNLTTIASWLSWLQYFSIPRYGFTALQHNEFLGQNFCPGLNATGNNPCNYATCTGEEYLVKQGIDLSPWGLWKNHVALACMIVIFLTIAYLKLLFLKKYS
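Test system: IgMXP3 (ABCG2) plus far-red-tagged CCRF-Adr (ABCB1) cells / Amount: 3 million cells/mL in well / Reagent: JC-1 transporter substrate / Timing: 10 min compound exposure, 25 °C / Signal: flow cytometry, 530 nm JC-1 signal / Read-out: percent efflux inhibition, scaled nicardipine 100% to DMSO 0% / Benchmarks: nicardipine as high control, DMSO as low control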
WT yeast gro inh: growth inhibition of WT yeast, mitochondrial fusion screen; mitochondrial fusion phenotypic screen, WT strain; 2.1% of 190,000 active; inhibition, % at 10 µM; in the data active = inhibition above about 58%; tested in S. cerevisiae
MEKK2wt PB1 HTS: raises or lowers MEK5 binding to wildtype human MEKK2 PB1 domain; bead flow cytometry, Alexa488-MEK5 binding to MEKK2 WT; actives lie on both sides; binding response (% of control), % at 10 µM; 1.1% of 290,000 active; AID 1531; in the data active = binding response below about 67% or above about 130%
MEKK2wt confirm: raises or lowers MEK5 binding to wildtype human MEKK2, retest | bead flow cytometry, Alexa488-MEK5 binding to MEKK2 WT; actives lie on both sides | shares compounds with MEKK3 PB1 HTS | binding response (% of control), % at 10 µM | 2.4% of 5,900 active; in the data active = binding response below about 16% or above about 210%; inactive = in between
MEKK2mut confirm: signal of MEK5 binding to mutant human MEKK2, retest | shares compounds with MEKK3 PB1 HTS | bead flow cytometry, Alexa488-MEK5 binding to MEKK2 mutant | percent response, % at 10 µM | 2% of 5,900 active | AID 1893; in the data active = percent response mostly above about 71%, no sharp cut-off; inactive = mostly below about 38%;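 note: higher means compound restores mutant binding toward wildtype level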
MEKK3 confirm: MEKK3-MEK5 PB1 inhibition, single concentration confirmation. bead flow cytometry, Alexa488-MEK5 binding to MEKK3; active compounds read low. 1.8% of 5,900 active. shares compounds with MEKK3 PB1 HTS. binding response (% of control), % at 10 µM;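 active = binding response below 72% of control, or above a set upper limit, though filed actives all read lower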;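 note: 100% = DMSO only wells and 0% = binding blocked by excess unlabeled MEK5; lower values mean stronger disruption of MEK5 binding to MEKK3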
Numbers without * were called inactive; . = no result shown; [ ] = another dose, or the depositor's remark. Shown are actives, neighbours in structure and some others; about 3.5% of the full set was active somewhere.

SMILES | MEKK3 PB1 HTS | MEKK2mut PB1 HTS | ABCB1 block | ABCG2 block | WT yeast gro inh | MEKK2wt PB1 HTS | MEKK2wt confirm | MEKK2mut confirm | MEKK3 confirm
NC1=NC[C@@H](Cc2ccc(O)cc2)N1CCc1cc(C(F)(F)F)cc(C(F)(F)F)c1 | 115 | 8 | . | . | . | 120 | . | . | .
Cc1ccc2nc(NC(=O)c3ccc(NS(=O)(=O)c4cccs4)cc3)sc2c1 | 136* | -1 | -1 | -3 | 9 | 101 | 98 | -5 | 97
O=C(C[n+]1cc(-c2ccccc2)n2c1CCC2)Nc1nc(-c2ccccc2)cs1 | 102 | 28 | 0 | 1 | 20 | 166* | 128 | 16 | 101
CCOC(=O)c1c(CSc2nc(C)cc(C)c2C#N)n(C)c2cc(Br)c(OC(C)=O)cc12 | 101 | 1 | 0 | -1 | -8 | 96 | . | . | .
N#CC1=C(N)C(C#N)(C#N)C2(CCC3(CC2)OCCO3)C2CC3(CC=C12)OCCO3 (stereo not drawn) | 13*[inhibitor] | -41 | 0 | 1 | 2 | 19*[inhibitor] | 104 | 1 | 102
O=C(NCc1ccco1)c1ccc(=O)[nH]n1 | 82*[inhibitor] | -11 | -2 | -3 | 10 | 90 | 117 | 1 | 103
COc1ccc(-c2nc(-c3cccnc3)no2)cc1OC | 103 | 1 | . | . | . | 101 | . | . | .
CCOCCCNC(=S)NCCCNc1nc2cc3c(cc2cc1C#N)OCO3 | 1.0*[inhibitor] | -18 | 1 | 7 | 2 | -4.0*[inhibitor] | 97 | -2 | 99
Cc1nc(-c2ccccn2)nc(SCC(=O)N2CCOCC2)c1Cl | 129* | 29 | . | . | . | 114 | 102 | -3 | 105
CCOC(=O)c1[nH]c2ccccc2c1NC(=O)C1CCCCC1 | 76*[inhibitor] | -12 | 0 | 8 | -11 | 83 | 99 | -4 | 101
c1ccc2c(c1)OCCOCCOc1ccccc1OCCOCCO2 | 105 | 2 | 2 | 2 | 43 | 103 | . | . | .
O=C(CSc1nc(O)cc(=O)[nH]1)N1c2ccccc2CCc2ccccc21 | 89 | -15 | . | . | . | 87 | . | . | .
O=C(Nc1ccc(Br)c(C(F)(F)F)c1)c1ccc(C(F)(F)F)cc1 | 119 | 10 | . | . | . | 139* | 141 | 18 | 103
O=C(COC(=O)CCc1c[nH]c2ccccc12)NCc1ccc(Cl)cc1 | 2.0*[inhibitor] | -1 | 1 | 17 | 13 | 2.0*[inhibitor] | 101 | -3 | 102
CCCCn1c(N)c(N(CC)C(=O)c2ccccc2F)c(=O)[nH]c1=O | 104 | 0 | . | . | . | 103 | . | . | .
O=C(O)CNS(=O)(=O)/C=C/c1ccccc1 | 100 | -9 | 0 | 0 | 4 | 100 | . | . | .
N/C(=N\N=C\c1ccc2c(c1)OCO2)SC1CC(=O)N(c2ccc(C(=O)O)cc2)C1=O (stereo not drawn) | 102 | -2 | 0 | -1 | -7 | 97 | . | . | .
CC(=O)Nc1ccc(S(=O)(=O)N2CCC(C(=O)NCc3ccncc3)CC2)cc1 | 103 | 0 | . | . | . | 103 | . | . | .
Nc1nc(-c2cccc(NS(=O)(=O)c3ccccc3)c2)cs1 | 82*[inhibitor] | -12 | 0 | 2 | 4 | 85 | 96 | -7 | 99
COc1cc(C(CCN2CCOCC2)c2c(OC)cc(OC)c3c(C)cc(=O)oc23)cc(OC)c1OC (stereo not drawn) | 104 | 1 | . | . | . | 109 | . | . | .
CCOC(=O)c1c(-c2ccc(C)cc2)csc1/N=C/N(C)C | 95 | -3 | 1 | 3 | 3 | 91 | . | . | .
CCN(CC)C(=O)C(=O)N/N=C/c1ccc(F)cc1 | 104 | -9 | 0 | 1 | -1 | 103 | . | . | .
Cn1nnc(NC(=O)c2cccc([N+](=O)[O-])c2)n1 | 98 | -4 | . | . | . | 97 | . | . | .
O=C(O)c1cc(NC(=O)c2ccc(Cl)c([N+](=O)[O-])c2)cc(C(=O)O)c1 | 98 | -1 | 0 | -1 | -22 | 101 | . | . | .
CCC(CC)C(=O)Nc1cc(C(=O)OC)ccc1C(=O)OC | 194* | 1 | 2 | 31 | 2 | 113 | 97 | -1 | 105
SMILES | MEKK3 PB1 HTS | MEKK2mut PB1 HTS | ABCB1 block | ABCG2 block | WT yeast gro inh | MEKK2wt PB1 HTS | MEKK2wt confirm | MEKK2mut confirm | MEKK3 confirm
O=C(N/N=C/c1c[nH]c2ccccc12)C1CC1c1ccccc1 (stereo not drawn) | 106 | 1 | 1 | 4 | 12 | 101 | . | . | .
CN(C)CCCN(C(=O)COc1ccc(Cl)cc1)c1nc2cc3c(cc2s1)OCO3 | 107 | 35* | . | . | . | 179* | 176 | 41 | 109
O=C(O)C1=C[C@H](c2csc3ccccc23)C[C@H](OCc2ccc(CO)cc2)O1 | 66*[inhibitor] | -3 | 0 | 2 | 12 | 104 | 95 | -4 | 98
Cc1cc(N2CCCC2)nc2ccc(NC(=S)NCCCN3CCC(C)CC3)cc12 | 127 | -1 | -1 | 0 | -8 | 112 | . | . | .
CN(C)c1nc(NCc2ccccc2)nc(N/N=C/c2cccc(Br)c2)n1 | 108 | 15 | 0 | 2 | 46 | 139* | 125 | 13 | 106
CNC(=S)N/N=C/c1ccccc1Cl | 142* | 0 | 0 | 10 | 5 | 108 | 102 | -1 | 102
CCc1c(C)nc(SCC(=O)N2CCCCC2CC)[nH]c1=O (stereo not drawn) | 122 | 25 | . | . | . | 118 | . | . | .
Cc1nc2c3ccccc3nc(NNC(=O)CCC(=O)NCCC(C)C)n2n1 | 130* | 0 | 0 | -3 | 7 | 109 | 99 | -5 | 101
CCOC(=O)C(NC(=O)c1ccccc1Cl)(Nc1ccc(C)c(C)c1)C(F)(F)F (stereo not drawn) | 120 | -1 | 1 | 8 | 28 | 102 | . | . | .
Cc1cc(C)n(CCC(=O)N2c3ccccc3CC2C)n1 (stereo not drawn) | 100 | 8 | . | . | . | 98 | . | . | .
COc1ccc(N=C2SC(C(=O)Nc3ccc(C(=O)O)cc3)CC(=O)N2Cc2cccs2)cc1 (stereo not drawn) | 131* | 24 | . | . | . | 122 | 104 | 2 | 107
CCN1CCN(C(=O)C(=O)c2cn(CC(=O)N3CCCC3)c3ccccc23)CC1 | 99 | -4 | . | . | . | 100 | . | . | .
Cc1cccc(NC(=O)COC(=O)Cc2cccc(C(F)(F)F)c2)c1C | 145* | 1 | 0 | 0 | -31 | 117 | 103 | 8 | 103
CCOc1cccc(C(=O)NC(=S)Nc2ccc(N3CCN(CC)CC3)cc2)c1 | 108 | 12 | 2 | 4 | 3 | 130 | . | . | .
Cc1cccc2[nH]c3c(N4CC=C(c5ccc(F)cc5)CC4)ncnc3c12 | 101 | 13 | . | . | . | 132 | . | . | .
NS(=O)(=O)c1ccc(CCNC(=O)C2CCN(S(=O)(=O)c3ccc(Br)s3)CC2)cc1 | 2.0*[inhibitor] | -46 | -1 | 10 | -12 | 3.0*[inhibitor] | 104 | 4 | 103
